Measurements reported in ChEMBL document CHEMBL1147132, “Structure-activity relationship studies of gonadotropin-releasing hormone antagonists containing S-aryl/alkyl norcysteines and their oxidized derivatives” (J Med Chem, 2007).
In brackets after ≈: the same amount, converted by molar mass.

How the values were obtained:
[1] = Solubility in 5% mannitol; type: physicochemical
[2] = molecular target: T1, Gonadotropin-releasing hormone receptor (Homo sapiens, UniProt P30968); assay: Antagonist activity at human GnRHR expressed in HEK293 cells assessed as inhibition of GnRH-induced luciferase response by reporter gene assay; type: functional, cell-based
T1 sequence (P30968 whole entry): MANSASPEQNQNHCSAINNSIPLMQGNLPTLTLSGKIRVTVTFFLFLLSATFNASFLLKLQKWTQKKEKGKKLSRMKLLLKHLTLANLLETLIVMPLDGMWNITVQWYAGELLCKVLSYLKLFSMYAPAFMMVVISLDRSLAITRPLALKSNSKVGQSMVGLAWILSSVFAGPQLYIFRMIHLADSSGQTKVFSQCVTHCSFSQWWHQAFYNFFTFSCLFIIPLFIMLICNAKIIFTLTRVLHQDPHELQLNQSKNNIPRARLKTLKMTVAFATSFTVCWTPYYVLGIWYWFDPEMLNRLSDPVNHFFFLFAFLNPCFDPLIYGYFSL
Procedure, shortened: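 HEK293 cells stably expressing cloned human GnRHR and an LH alpha-subunit-promoter luciferase reporter, plated overnight. Compound in 1% DMSO was added 10 min before GnRH (1 nM final), then ≥5 h at 37 °C, 5% CO2, then luminescence. 11 half-log concentrations in duplicate. IC50 from four-parameter logistic fit, reported as geometric mean of ≥2 experiments.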

SMILES | solubility [1] [mg/mL] | IC50 [2]
CC(=O)Nc1ccc(C[C@H](NC(=O)[C@H](CO)NC(=O)[C@@H](Cc2cccnc2)NC(=O)[C@@H](Cc2ccc(Cl)cc2)NC(=O)[C@@H](Cc2ccc3ccccc3c2)NC(C)=O)C(=O)N[C@H](Cc2ccc(NC(C)=O)cc2)C(=O)N[C@@H](CC(C)C)C(=O)N[C@@H](CCCCNC(C)C)C(=O)N2CCC[C@H]2C(=O)N[C@H](C(N)=O)[S+](C)[O-])cc1 (stereo partly drawn) | 50 (≈ 31.6 mM) | 0.87 nM (antagonist)
CC(=O)Nc1ccc(C[C@H](NC(=O)[C@H](CO)NC(=O)[C@@H](CCC(N)=O)NC(=O)[C@@H](Cc2ccc(Cl)cc2)NC(=O)[C@@H](Cc2ccc3ccccc3c2)NC(C)=O)C(=O)N[C@H](Cc2ccc(NC(C)=O)cc2)C(=O)N[C@@H](C(=O)N[C@@H](CCCCNC(C)C)C(=O)N2CCC[C@H]2C(=O)N[C@H](C)C(N)=O)[S+]([O-])C(C)C)cc1 (stereo partly drawn) | 50 (≈ 32.3 mM) | 85 nM (antagonist)
CC(=O)Nc1ccc(C[C@H](NC(=O)[C@H](CO)NC(=O)[C@@H](CCC(N)=O)NC(=O)[C@@H](Cc2ccc(Cl)cc2)NC(=O)[C@@H](Cc2ccc3ccccc3c2)NC(C)=O)C(=O)N[C@H](Cc2ccc(NC(C)=O)cc2)C(=O)N[C@@H](SC(C)C)C(=O)N[C@@H](CCCCNC(C)C)C(=O)N2CCC[C@H]2C(=O)N[C@H](C)C(N)=O)cc1 | 50 (≈ 32.7 mM) | 6.2 nM (antagonist)
CC(=O)Nc1ccc(C[C@H](NC(=O)[C@H](CO)NC(=O)[C@@H](CCC(N)=O)NC(=O)[C@@H](Cc2ccc(Cl)cc2)NC(=O)[C@@H](Cc2ccc3ccccc3c2)NC(C)=O)C(=O)N[C@H](Cc2ccc(NC(C)=O)cc2)C(=O)N[C@H](C(=O)N[C@@H](CCCCNC(C)C)C(=O)N2CCC[C@H]2C(=O)N[C@H](C)C(N)=O)S(=O)(=O)C(C)C)cc1 | 50 (≈ 32 mM) | 3810 nM (antagonist)
CC(=O)Nc1ccc(C[C@H](NC(=O)[C@H](CO)NC(=O)[C@@H](Cc2cccnc2)NC(=O)[C@@H](Cc2ccc(Cl)cc2)NC(=O)[C@@H](Cc2ccc3ccccc3c2)NC(C)=O)C(=O)N[C@H](Cc2ccc(NC(C)=O)cc2)C(=O)N[C@@H](C(=O)N[C@@H](CCCCNC(C)C)C(=O)N2CCC[C@H]2C(=O)N[C@H](C)C(N)=O)[S+]([O-])C(C)C)cc1 (stereo partly drawn) | 50 (≈ 31.9 mM) | 3 nM (antagonist)
CC(=O)Nc1ccc(C[C@H](NC(=O)[C@H](CO)NC(=O)[C@@H](Cc2cccnc2)NC(=O)[C@@H](Cc2ccc(Cl)cc2)NC(=O)[C@@H](Cc2ccc3ccccc3c2)NC(C)=O)C(=O)N[C@H](Cc2ccc(NC(C)=O)cc2)C(=O)N[C@@H](CC(C)C)C(=O)N[C@@H](CCCCNC(C)C)C(=O)N2CCC[C@H]2C(=O)N[C@@H](C(N)=O)[S+](C)[O-])cc1 (stereo partly drawn) | 50 (≈ 31.6 mM) | 0.83 nM (antagonist)
CC(=O)Nc1ccc(C[C@H](NC(=O)[C@H](CO)NC(=O)[C@@H](CCC(N)=O)NC(=O)[C@@H](Cc2ccc(Cl)cc2)NC(=O)[C@@H](Cc2ccc3ccccc3c2)NC(C)=O)C(=O)N[C@H](Cc2ccc(NC(C)=O)cc2)C(=O)N[C@@H](C(=O)N[C@@H](CCCCNC(C)C)C(=O)N2CCC[C@H]2C(=O)N[C@H](C)C(N)=O)S(=O)(=O)C(C)C)cc1 | 50 (≈ 32 mM) | 2000 nM (antagonist)
CC(=O)Nc1ccc(C[C@H](NC(=O)[C@H](NC(=O)[C@@H](Cc2cccnc2)NC(=O)[C@@H](Cc2ccc(Cl)cc2)NC(=O)[C@@H](Cc2ccc3ccccc3c2)NC(C)=O)[S+](C)[O-])C(=O)N[C@H](Cc2ccc(NC(C)=O)cc2)C(=O)N[C@@H](CC(C)C)C(=O)N[C@@H](CCCCNC(C)C)C(=O)N2CCC[C@H]2C(=O)N[C@H](C)C(N)=O)cc1 (stereo partly drawn) | 50 (≈ 31.9 mM) | 6.9 nM (antagonist)
CC(=O)Nc1ccc(C[C@H](NC(=O)[C@H](CO)NC(=O)[C@@H](CCC(N)=O)NC(=O)[C@@H](Cc2ccc(Cl)cc2)NC(=O)[C@@H](Cc2ccc3ccccc3c2)NC(C)=O)C(=O)N[C@H](Cc2ccc(NC(C)=O)cc2)C(=O)N[C@H](C(=O)N[C@@H](CCCCNC(C)C)C(=O)N2CCC[C@H]2C(=O)N[C@H](C)C(N)=O)[S+]([O-])C(C)C)cc1 (stereo partly drawn) | 50 (≈ 32.3 mM) | 13 nM (antagonist)
